Measurements from ChEMBL document CHEMBL5705889, “Novel mutant-selective EGFR kinase inhibitors against EGFR T790M” (Nature, 2009).
Activity calls are given as the source filed them. The rule behind the calls is not given here.

Columns and labels:
[1] = test system: PC-9; test: cells; assay type: functional, cell-based; details: Homo sapiens, PC-9, 72 h
[2] = cells; assay type: functional, cell-based; details: Homo sapiens, HCC827 Gefitinib-resistant (GR) cell, 72 h
[3] = cells; assay type: functional, cell-based; details: Homo sapiens, NCI-H1819, 72 h
[4] = test system: Calu-3; test: cells; assay type: functional, cell-based; details: Homo sapiens, Calu-3, 72 h
[5] = test system: BaF3; test: cells; assay type: functional, cell-based; details: Mus musculus, BaF3, 72 h
[6] = test system: BaF3; test: cells; assay type: functional, cell-based; details: Mus musculus, BaF3, 72 h; remark: listed apart in the source
[7] = test system: BaF3; test: cells; assay type: functional, cell-based; details: Mus musculus, BaF3, 72 h; remark: listed apart in the source
[8] = target: T1, Epidermal growth factor receptor (Homo sapiens, UniProt P00533); test: Inhibition of EGFR phosphorylation in human PC9 Gefitinib-resistant (GR) cells at 0.01 to 1 uM incubated for 16 hrs by immunoblot analysis; assay type: cell-based; details: PC9 Gefitinib-resistant (GR) cell, dose 0.01-1 µM
[9] = target: Mitogen-activated protein kinase; ERK1/ERK2 (Homo sapiens) (UniProt P27361+P28482); test: Inhibition of ERK1/2 phosphorylation in human PC9 Gefitinib-resistant (GR) cells at 0.01 to 1 uM incubated for 16 hrs by immunoblot analysis; assay type: cell-based; details: PC9 Gefitinib-resistant (GR) cell, dose 0.01-1 µM
[10] = target: T1, Epidermal growth factor receptor; test: Inhibition of EGFR phosphorylation in human NCI-H1975 cells at 0.01 to 1 uM incubated for 16 hrs by immunoblot analysis; assay type: cell-based; details: dose 0.01-1 µM
[11] = target: Cyclin-G-associated kinase (Homo sapiens, UniProt O14976); test: Binding affinity to GAK (unknown origin) assessed as dissociation constant
[12] = target: Tyrosine-protein kinase ITK/TSK (Homo sapiens, UniProt Q08881); test: Binding affinity to ITK (unknown origin) assessed as dissociation constant
[13] = target: Cytoplasmic tyrosine-protein kinase BMX (Homo sapiens) (UniProt P51813); test: Binding affinity to BMX (unknown origin)
[14] = C0 in mouse at 1 mg/kg, iv administered as single dose; assay type: ADME, organism-based; details: in vivo
[15] = Half-life in mouse at 1 mg/kg, iv administered as single dose; assay type: ADME, organism-based; details: in vivo
[16] = MRT in mouse at 1 mg/kg, iv administered as single dose; assay type: ADME, organism-based; details: in vivo
[17] = Volume of distribution at steady state in mouse at 1 mg/kg, iv administered as single dose; assay type: ADME, organism-based; details: in vivo, read-out: Vdss
[18] = AUC(0 to infinity) in mouse at 10 mg/kg, po administered as single dose; assay type: ADME, organism-based; details: in vivo
[19] = MRT in mouse at 10 mg/kg, po administered as single dose; assay type: ADME, organism-based; details: in vivo
[20] = Oral bioavailability in mouse at 10 mg/kg administered as single dose; assay type: ADME, organism-based; details: in vivo
[21] = Drug concentration in mouse plasma at 1 mg/kg, iv administered as single dose and measured after 0.08 hrs; assay type: ADME, organism-based
[22] = Drug concentration in mouse plasma at 1 mg/kg, iv administered as single dose and measured after 0.25 hrs; assay type: ADME, organism-based
[23] = Drug concentration in mouse plasma at 1 mg/kg, iv administered as single dose and measured after 0.5 hrs; assay type: ADME, organism-based
[24] = Drug concentration in mouse plasma at 1 mg/kg, iv administered as single dose and measured after 1 hrs; assay type: ADME, organism-based
[25] = Drug concentration in mouse plasma at 10 mg/kg, po administered as single dose and measured after 0.25 hrs; assay type: ADME, organism-based
[26] = Drug concentration in mouse plasma at 10 mg/kg, po administered as single dose and measured after 8 hrs; assay type: ADME, organism-based
[27] = Drug concentration in mouse plasma at 10 mg/kg, po administered as single dose and measured after 24 hrs; assay type: ADME, organism-based
[28] = Toxicity in mouse harboring EGFR del E746_A750/T790M mutant assessed as effect on serum creatine level at 25 mg/kg administered via gavage for 2 weeks; assay type: organism-based; details: in vivo, po, 336 h
Summary of the method: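 Inducible bitransgenic tumor mice gavaged daily, 25 mg/kg, vehicle NMP (10% 1-methyl-2-pyrrolidinone, 90% PEG-300), compared against vehicle-treated mice; weight, serum creatine and total white blood cell count monitored during the study.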

[29] = test system: Mus musculus; test: In vivo inhibition of AKT phosphorylation in transgenic mouse harboring EGFR del E746_A750/T790M mutant at 2.5 to 25 mg/kg administered as two doses separated by 16 hours by immunoblot analysis; assay type: functional, organism-based; details: dose 2.5-25 mg/kg
[30] = test system: Mus musculus; test: In vivo antitumor activity in transgenic mouse harboring EGFR delE746_A750/T790M mutant assessed as decrease in Ki67 positive cells at 25 mg/kg administered via gavage for 2 weeks by immunohistochemical analysis; assay type: functional, organism-based
Summary of the method: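 Transgenic EGFR T790M mutant mice were given daily gavage at 25mg/kg in 10% 1-methyl-2-pyrrolidinone:90% PEG-300 vehicle, alongside vehicle-alone controls. Tumor tissue was immunostained by standard protocols, and TUNEL-positive and Ki67-positive cells were counted.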

[31] = test system: Mus musculus; test: In vivo antitumor activity in transgenic mouse harboring EGFR L858R/T790M mutant assessed as tumor regression at 25 mg/kg, administered via gavage for 2 weeks; assay type: functional, organism-based
Summary of the method: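 Inducible bitransgenic mice carrying EGFR T790M/L858R or exon19 deletion-T790M were dosed by daily gavage at 25mg/kg. The vehicle was 10% 1-methyl-2-pyrrolidinone:90% PEG-300, and the control group received vehicle alone. Tumor response was followed by MRI scanning.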

[32] = test system: Mus musculus; test: Invivo antitumor activity in transgenic mouse harboring EGFR del19/T790M mutant assessed as reduction in small residual nodules in tumor at 25 mg/kg administered via gavage for 2 weeks by H&E staining based analysis; assay type: functional, organism-based
Summary of the method: (§1)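 EGFR-TL (L858R/T790M) or exon19 deletion-T790M (TD) inducible bitransgenic mice dosed by oral gavage daily at 25 mg/kg; vehicle 10% 1-methyl-2-pyrrolidinone:90% PEG-300. Tumors followed by MRI; lung histology by standard protocols.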

[33] = test system: Mus musculus; test: Invivo antitumor activity in transgenic mouse harboring EGFR del19/T790M mutant assessed as decrease in cellularity at 25 mg/kg administered via gavage for 2 weeks by H&E staining based analysis; assay type: functional, organism-based
Summary of the method: as §1

[34] = test system: Mus musculus; test: Invivo antitumor activity in transgenic mouse harboring EGFR L858R/T790M mutant assessed as remodelling/scarring at 25 mg/kg administered via gavage for 2 weeks by H&E staining based analysis; assay type: functional, organism-based
Summary of the method: as §1

[35] = test system: BaF3; test: Prevention of EGFR T790M mutant development in mouse BaF3 cells harboring delE746_A750 mutant assessed as reduction in resistant clones with T790M mutant at 0.001 to 1 uM; assay type: functional, cell-based; details: dose 0.001-1 µM
Summary of the method: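 Ba/F3 cells with EGFR L858R or delE746_A750 mutagenized with N-ethyl-N-nitrosourea, then expanded in 100 nM or 1 μM inhibitor; resistant clones isolated and characterized for EGFR T790M.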

[36] = test system: PC-9; test: Prevention of EGFR T790M mutant development in human PC-9 cells harboring delE746_A750 mutant assessed as reduction in resistant cells with T790M mutant at 1 uM; assay type: functional, cell-based

T1 sequence (P00533 whole entry): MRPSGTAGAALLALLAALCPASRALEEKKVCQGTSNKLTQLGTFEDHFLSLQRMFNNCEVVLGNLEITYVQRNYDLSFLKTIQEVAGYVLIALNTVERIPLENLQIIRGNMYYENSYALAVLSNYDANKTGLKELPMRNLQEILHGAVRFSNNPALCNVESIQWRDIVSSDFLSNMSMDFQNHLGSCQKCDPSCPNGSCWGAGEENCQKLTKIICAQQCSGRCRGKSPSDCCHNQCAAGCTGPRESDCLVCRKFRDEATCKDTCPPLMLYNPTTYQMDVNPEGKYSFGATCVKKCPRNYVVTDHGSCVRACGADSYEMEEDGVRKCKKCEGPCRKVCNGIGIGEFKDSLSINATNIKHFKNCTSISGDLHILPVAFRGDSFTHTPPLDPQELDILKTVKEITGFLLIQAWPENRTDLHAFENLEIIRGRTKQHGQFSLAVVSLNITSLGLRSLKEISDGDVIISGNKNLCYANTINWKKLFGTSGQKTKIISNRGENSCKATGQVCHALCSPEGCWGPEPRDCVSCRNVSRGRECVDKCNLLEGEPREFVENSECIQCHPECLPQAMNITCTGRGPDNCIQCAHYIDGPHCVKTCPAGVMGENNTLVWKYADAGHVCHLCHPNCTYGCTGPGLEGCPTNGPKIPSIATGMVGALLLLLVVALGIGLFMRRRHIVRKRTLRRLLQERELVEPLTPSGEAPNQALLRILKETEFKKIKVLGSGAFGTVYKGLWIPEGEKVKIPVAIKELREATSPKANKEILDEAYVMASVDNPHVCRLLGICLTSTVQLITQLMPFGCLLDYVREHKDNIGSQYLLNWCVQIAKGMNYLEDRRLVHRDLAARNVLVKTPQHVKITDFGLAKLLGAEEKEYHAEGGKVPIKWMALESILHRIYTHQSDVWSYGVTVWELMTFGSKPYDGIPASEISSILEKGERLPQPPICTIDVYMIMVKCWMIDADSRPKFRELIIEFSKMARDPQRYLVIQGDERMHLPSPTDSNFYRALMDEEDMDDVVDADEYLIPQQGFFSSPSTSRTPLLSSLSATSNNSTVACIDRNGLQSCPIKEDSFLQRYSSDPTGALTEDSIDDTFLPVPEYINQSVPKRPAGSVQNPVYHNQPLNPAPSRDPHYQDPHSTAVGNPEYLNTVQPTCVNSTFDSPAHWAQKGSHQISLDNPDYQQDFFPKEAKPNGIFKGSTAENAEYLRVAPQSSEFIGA
Sequence of Cytoplasmic tyrosine-protein kinase BMX (Homo sapiens) (P51813 whole entry): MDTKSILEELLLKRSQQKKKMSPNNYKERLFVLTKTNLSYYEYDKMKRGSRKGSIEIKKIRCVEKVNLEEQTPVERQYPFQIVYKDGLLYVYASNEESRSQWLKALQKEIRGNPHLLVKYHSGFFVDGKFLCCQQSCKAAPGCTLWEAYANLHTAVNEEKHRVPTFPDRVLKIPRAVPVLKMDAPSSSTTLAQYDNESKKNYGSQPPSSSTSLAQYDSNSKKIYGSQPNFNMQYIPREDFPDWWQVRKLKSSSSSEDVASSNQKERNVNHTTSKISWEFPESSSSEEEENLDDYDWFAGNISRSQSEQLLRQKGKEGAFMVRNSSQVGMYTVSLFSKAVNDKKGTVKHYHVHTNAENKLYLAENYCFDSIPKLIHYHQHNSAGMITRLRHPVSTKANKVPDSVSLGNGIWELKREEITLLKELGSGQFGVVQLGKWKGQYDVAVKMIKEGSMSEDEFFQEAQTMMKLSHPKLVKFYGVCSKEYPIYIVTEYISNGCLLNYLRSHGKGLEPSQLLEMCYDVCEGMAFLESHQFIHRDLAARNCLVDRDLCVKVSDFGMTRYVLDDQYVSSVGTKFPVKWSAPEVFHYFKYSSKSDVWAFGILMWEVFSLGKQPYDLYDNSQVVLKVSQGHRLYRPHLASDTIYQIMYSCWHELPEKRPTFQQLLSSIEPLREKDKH
Sequence of Mitogen-activated protein kinase; ERK1/ERK2 (Homo sapiens) (P27361 whole entry, looked up): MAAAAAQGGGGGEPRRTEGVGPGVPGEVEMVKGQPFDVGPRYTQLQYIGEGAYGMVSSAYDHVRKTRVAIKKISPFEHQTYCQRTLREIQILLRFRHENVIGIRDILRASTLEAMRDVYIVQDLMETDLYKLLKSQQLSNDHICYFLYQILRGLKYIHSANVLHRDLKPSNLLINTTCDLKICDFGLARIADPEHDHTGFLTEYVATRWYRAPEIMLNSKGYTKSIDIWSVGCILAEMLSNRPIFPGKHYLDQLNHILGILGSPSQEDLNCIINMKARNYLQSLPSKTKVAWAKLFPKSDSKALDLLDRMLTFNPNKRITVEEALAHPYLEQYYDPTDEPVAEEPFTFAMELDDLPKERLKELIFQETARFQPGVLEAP
Sequence of Mitogen-activated protein kinase; ERK1/ERK2 (Homo sapiens) (P28482 whole entry, looked up): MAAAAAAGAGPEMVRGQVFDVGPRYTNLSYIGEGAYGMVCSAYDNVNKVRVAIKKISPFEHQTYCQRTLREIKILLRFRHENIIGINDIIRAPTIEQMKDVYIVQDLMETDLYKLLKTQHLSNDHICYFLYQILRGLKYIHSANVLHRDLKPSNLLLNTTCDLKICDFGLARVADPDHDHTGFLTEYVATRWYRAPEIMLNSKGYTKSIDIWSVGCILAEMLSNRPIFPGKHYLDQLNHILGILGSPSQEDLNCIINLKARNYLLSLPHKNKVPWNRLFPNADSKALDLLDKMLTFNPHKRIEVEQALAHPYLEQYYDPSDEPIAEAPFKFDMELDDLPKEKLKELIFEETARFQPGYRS
Sequence of Cyclin-G-associated kinase (O14976 whole entry): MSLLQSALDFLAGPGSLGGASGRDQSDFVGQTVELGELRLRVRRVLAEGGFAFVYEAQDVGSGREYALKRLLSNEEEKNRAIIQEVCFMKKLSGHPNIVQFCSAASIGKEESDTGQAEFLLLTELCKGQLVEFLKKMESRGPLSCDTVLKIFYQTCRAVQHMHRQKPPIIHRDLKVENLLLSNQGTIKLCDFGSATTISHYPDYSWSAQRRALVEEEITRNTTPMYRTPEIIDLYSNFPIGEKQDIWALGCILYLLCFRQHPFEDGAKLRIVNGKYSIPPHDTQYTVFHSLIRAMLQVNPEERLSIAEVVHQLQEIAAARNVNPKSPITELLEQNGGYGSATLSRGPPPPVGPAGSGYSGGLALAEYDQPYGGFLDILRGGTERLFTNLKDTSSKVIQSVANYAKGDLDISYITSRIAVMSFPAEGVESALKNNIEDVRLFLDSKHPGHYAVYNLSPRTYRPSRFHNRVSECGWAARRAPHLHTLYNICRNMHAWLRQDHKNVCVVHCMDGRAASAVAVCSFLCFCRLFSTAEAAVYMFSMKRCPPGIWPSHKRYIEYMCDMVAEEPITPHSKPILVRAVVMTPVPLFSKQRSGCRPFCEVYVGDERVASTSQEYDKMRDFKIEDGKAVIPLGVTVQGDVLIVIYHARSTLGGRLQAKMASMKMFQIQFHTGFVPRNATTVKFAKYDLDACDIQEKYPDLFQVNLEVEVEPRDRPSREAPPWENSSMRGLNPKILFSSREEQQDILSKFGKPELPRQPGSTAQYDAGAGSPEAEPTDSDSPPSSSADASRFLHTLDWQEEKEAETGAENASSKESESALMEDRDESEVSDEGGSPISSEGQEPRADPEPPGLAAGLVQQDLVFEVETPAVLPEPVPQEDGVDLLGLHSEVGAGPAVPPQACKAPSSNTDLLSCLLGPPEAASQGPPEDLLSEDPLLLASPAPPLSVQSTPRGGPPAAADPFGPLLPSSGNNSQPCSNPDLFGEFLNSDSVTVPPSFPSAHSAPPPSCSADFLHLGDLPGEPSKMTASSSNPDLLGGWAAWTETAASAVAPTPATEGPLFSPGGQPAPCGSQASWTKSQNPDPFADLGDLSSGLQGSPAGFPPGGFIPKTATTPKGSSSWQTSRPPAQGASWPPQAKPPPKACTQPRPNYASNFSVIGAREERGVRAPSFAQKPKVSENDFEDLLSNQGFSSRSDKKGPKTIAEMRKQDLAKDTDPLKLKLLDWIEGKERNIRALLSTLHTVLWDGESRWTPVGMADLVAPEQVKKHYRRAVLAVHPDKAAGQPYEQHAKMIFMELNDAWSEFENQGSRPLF
Sequence of Tyrosine-protein kinase ITK/TSK (Q08881 whole entry): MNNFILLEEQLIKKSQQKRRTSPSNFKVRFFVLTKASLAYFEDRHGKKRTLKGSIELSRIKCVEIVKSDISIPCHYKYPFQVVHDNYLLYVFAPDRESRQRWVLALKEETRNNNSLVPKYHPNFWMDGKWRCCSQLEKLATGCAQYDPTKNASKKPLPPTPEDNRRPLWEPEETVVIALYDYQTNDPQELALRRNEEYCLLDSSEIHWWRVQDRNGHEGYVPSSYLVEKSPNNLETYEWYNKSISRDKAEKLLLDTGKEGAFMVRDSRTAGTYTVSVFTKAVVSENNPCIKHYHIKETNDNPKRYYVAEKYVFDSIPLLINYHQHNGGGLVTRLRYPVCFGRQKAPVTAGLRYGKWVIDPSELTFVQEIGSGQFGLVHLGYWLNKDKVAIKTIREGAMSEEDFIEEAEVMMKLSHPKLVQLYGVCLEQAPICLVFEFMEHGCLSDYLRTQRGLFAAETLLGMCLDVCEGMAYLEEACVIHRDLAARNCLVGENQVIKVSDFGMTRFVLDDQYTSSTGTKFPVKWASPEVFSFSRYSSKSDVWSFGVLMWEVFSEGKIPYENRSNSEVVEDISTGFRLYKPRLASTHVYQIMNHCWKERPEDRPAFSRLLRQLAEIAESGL

- IC50 [1]: 0.036 µM
- IC50 [2]: > 3.3 µM
- IC50 [3]: 0.924 µM
- IC50 [4]: 1.96 µM
- IC50 [5]: 0.002 µM
- IC50 [6]: 1.86 µM
- IC50 [7]: 0.035 µM
- inhibition [8]: Active
- inhibition [9]: Active
- inhibition [10]: Active
- Kd [11]: 0.091 µM
- Kd [12]: 0.043 µM
- Activity [13]: inactive
- C0 [14]: 1480 ng/mL
- half-life [15]: 1.76 h
- MRT [16]: 1.51 h
- Vd [17]: 1.54 L/kg
- AUC(0-inf) [18]: 2400 ng·h/mL
- MRT [19]: 3.98 h
- bioavailability [20]: 24.5%
- concentration at 0.08 h [21]: 1130 ng/mL
- concentration at 0.25 h [22]: 627 ng/mL
- concentration at 0.5 h [23]: 451 ng/mL
- concentration at 1 h [24]: 228 ng/mL
- concentration at 0.25 h [25]: 429 ng/mL
- concentration at 8 h [26]: 59.2 ng/mL
- concentration at 24 h [27]: 0.82 ng/mL
SMILES: C=CC(=O)Nc1cccc(Oc2nc(Nc3ccc(N4CCN(C)CC4)cc3OC)ncc2Cl)c1
- Activity [28]: Non-Toxic
- inhibition [29]: Active
- Activity [30]: Active
- Activity [31]: Active
- Activity [32]: Active
- Activity [33]: Active
- Activity [34]: Active
- Activity [35]: Active
- Activity [36]: Active
